Values after ≈ are worked out from the molar mass of the structure shown.
Columns and labels:
[1] = system: Staphylococcus aureus (MTCC 96); experiment: Antibacterial activity; assay type: cell-based; details: MTCC96, read-out: MIC, S. aureus
Summary of the method: (§1)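 Screened by a standard method against S. aureus MTCC 96, B. subtilis MTCC 121, E. coli MTCC 1652 and P. aeruginosa MTCC 741. Ciprofloxacin was the reference antibiotic. Only compounds active at 100 μg/mL went on to MIC determination.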

[2] = system: Escherichia coli (MTCC 1652); experiment: Antibacterial activity; assay type: cell-based; details: for MIC: Escherichia coli, MTCC1652, read-out: MIC, E. coli; for MIC, E. coli: E. coli (MTCC 1652)
Summary of the method: as §1

[3] = system: Pseudomonas aeruginosa (MTCC 741); experiment: Antibacterial activity; assay type: cell-based; details: for MIC: Pseudomonas aeruginosa, MTCC741, read-out: MIC, P. aeruginosa; for MIC, P. aeruginosa: P. aeruginosa (MTCC 741)
Summary of the method: as §1

[4] = system: Bacillus subtilis (MTCC 121); experiment: Antibacterial activity; assay type: cell-based; details: MTCC121, read-out: MIC, B. subtilis
Summary of the method: as §1

[5] = system: Aspergillus niger; experiment: Antifungal activity; assay type: cell-based; details: read-out: MIC, A. niger
Summary of the method: (§2)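 Run by the poison food technique against Aspergillus niger and Aspergillus flavus. Fluconazole was the reference drug.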

[6] = system: Aspergillus flavus; experiment: Antifungal activity; assay type: cell-based; details: read-out: MIC, A. flavus
Summary of the method: as §2

[7] = system: carrageenan induced edema; experiment: Anti-inflammatory activity, carrageenan induced rat paw edema; assay type: in vivo, Wistar rats; details: inhibition of edema, rats
Summary of the method: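 Used the Winter et al. paw oedema method in Wistar rats of either sex (160–200 g), housed six per cage and acclimatised 48 h. Percent inhibition of oedema was calculated at 1, 2, 3 and 4 h. Diclofenac served as the standard drug.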

SMILES | MIC [1] [µg/mL] | MIC [2] [µg/mL] | MIC [3] [µg/mL] | MIC [4] [µg/mL] | MIC [5] [µg/mL] | MIC [6] [µg/mL] | % Inhibition ± SEM After 1 h [7] | % Inhibition ± SEM After 2 h [7] | % Inhibition ± SEM After 3 h [7] | % Inhibition ± SEM After 4 h [7] | MIC, E. coli [2] | MIC, P. aeruginosa [3]
O=C1OC(c2ccc(-c3ccccc3)cc2)=CC1=Cc1cc2cc(Cl)ccc2nc1Cl [Compound 5f, 3-[(2,6-Dichloroquinolin-3-yl)methylene]-5-(biphenyl-4-yl)furan-2(3H)-one] | 12.5 (≈ 28.1 µM) | 50 (≈ 113 µM) | > 100 | 25 (≈ 56.3 µM) | 25 (≈ 56.3 µM) | 25 (≈ 56.3 µM) | 63 ± 0.13^∗∗ % | 58 ± 0.21^∗∗ % | 53 ± 0.17% | 58 ± 0.12^∗∗ % | – | –
OC(Cn1cncn1)(Cn1cncn1)c1ccc(F)cc1F [Standard-2, Fluconazole, reference compound] | – | – | – | 6.25 (≈ 20.4 µM) | 6.25 (≈ 20.4 µM) | 6.25 (≈ 20.4 µM) | – | – | – | – | – | –
O=C1NC(c2ccc(-c3ccccc3)cc2)=CC1=Cc1cc2ccccc2nc1Cl [Compound 6e, 3-[(2-Chloroquinolin-3-yl)methylene]-5-(biphenyl-4-yl)-1H-pyrrol-2(3H)-one] | 12.5 (≈ 30.6 µM) | > 100 | 50 (≈ 122 µM) | 50 (≈ 122 µM) | 50 (≈ 122 µM) | 25 (≈ 61.1 µM) | 38 ± 0.21% | 48 ± 0.21^∗∗ % | 44 ± 0.33% | 35 ± 0.32% | – | –
Cc1ccc2nc(Cl)c(C=C3C=C(c4ccc5ccccc5c4)NC3=O)cc2c1 [Compound 6c, 3-[(2-Chloro-6-methylquinolin-3-yl)methylene]-5-(naphthalene-2-yl)-1H-pyrrol-2(3H)-one] | 12.5 (≈ 31.5 µM) | > 100 | 50 (≈ 126 µM) | 12.5 (≈ 31.5 µM) | 25 (≈ 63 µM) | 12.5 (≈ 31.5 µM) | 32 ± 0.02% | 55 ± 0.22^∗∗ % | 47 ± 0.24% | 42 ± 0.20% | – | –
O=C1NC(c2ccc(-c3ccccc3)cc2)=CC1=Cc1cc2cc(Cl)ccc2nc1Cl [Compound 6f, 3-[(2,6-Dichloroquinolin-3-yl)methylene]-5-(biphenyl-4-yl)-1H-pyrrol-2(3H)-one] | 6.25 (≈ 14.1 µM) | 50 (≈ 113 µM) | 25 (≈ 56.4 µM) | 6.25 (≈ 14.1 µM) | 6.25 (≈ 14.1 µM) | 12.5 (≈ 28.2 µM) | 48 ± 0.13% | 63 ± 0.27^∗∗ % | 25 ± 0.34% | 42 ± 0.20% | – | –
Cc1ccc2nc(Cl)c(C=C3C=C(c4ccc(-c5ccccc5)cc4)N(Cc4ccccc4)C3=O)cc2c1 [Compound 7g, 1-Benzyl-3-[(2-chloro-6-methylquinolin-3-yl)methylene]-5-(biphenyl-4-yl)-1H-pyrrol-2(3H)-one] | 25 (≈ 48.7 µM) | > 100 | > 100 | 50 (≈ 97.5 µM) | 25 (≈ 48.7 µM) | 50 (≈ 97.5 µM) | 69 ± 0.03^∗∗ % | 54 ± 0.14^∗∗ % | 30 ± 0.20% | 40 ± 0.16% | did not show any inhibition | did not show any inhibition
O=C1NC(c2ccc3ccccc3c2)=CC1=Cc1cc2ccccc2nc1Cl [Compound 6a, 3-[(2-Chloroquinolin-3-yl)methylene]-5-(naphthalene-2-yl)-1H-pyrrol-2(3H)-one] | 25 (≈ 65.3 µM) | > 100 | 50 (≈ 131 µM) | 25 (≈ 65.3 µM) | 25 (≈ 65.3 µM) | 25 (≈ 65.3 µM) | 64 ± 0.06^∗ % | 53 ± 0.18^∗∗ % | 49 ± 0.10% | 36 ± 0.32% | – | –
Cc1ccc2nc(Cl)c(C=C3C=C(c4ccc5ccccc5c4)N(Cc4ccccc4)C3=O)cc2c1 [Compound 7c, 1-Benzyl-3-[(2-chloro-6-methylquinolin-3-yl)methylene]-5-(naphthalene-2-yl)-1H-pyrrol-2(3H)-one] | 25 (≈ 51.3 µM) | 50 (≈ 103 µM) | > 100 | 50 (≈ 103 µM) | 50 (≈ 103 µM) | 25 (≈ 51.3 µM) | 78 ± 0.12^∗∗ % | 71 ± 0.28^∗∗ % | 57 ± 0.25^∗ % | 61 ± 0.21^∗∗ % | – | –
Cc1ccc2nc(Cl)c(C=C3C=C(c4ccc5ccccc5c4)OC3=O)cc2c1 [Compound 5c, 3-[(2-Chloro-6-methylquinolin-3-yl)methylene]-5-(naphthalene-2-yl)furan-2(3H)-one] | 25 (≈ 62.8 µM) | > 100 | > 100 | 50 (≈ 126 µM) | 50 (≈ 126 µM) | > 100 | 69 ± 0.12^∗∗ % | 66 ± 0.25^∗∗ % | 47 ± 0.17% | 59 ± 0.12^∗∗ % | did not show any inhibition | did not show any inhibition
Cc1ccc2nc(Cl)c(C=C3C=C(c4ccc(-c5ccccc5)cc4)OC3=O)cc2c1 [Compound 5g, 3-[(2-Chloro-6-methylquinolin-3-yl)methylene]-5-(biphenyl-4-yl)furan-2(3H)-one] | 25 (≈ 59 µM) | > 100 | > 100 | 50 (≈ 118 µM) | 50 (≈ 118 µM) | 50 (≈ 118 µM) | 67 ± 0.12^∗∗ % | 62 ± 0.11^∗∗ % | 46 ± 0.33% | 56 ± 0.06^∗∗ % | did not show any inhibition | did not show any inhibition
O=C1OC(c2ccc3ccccc3c2)=CC1=Cc1cc2ccccc2nc1Cl [Compound 5a, 3-[(2-Chloroquinolin-3-yl)methylene]-5-(naphthalene-2-yl)furan-2(3H)-one] | 50 (≈ 130 µM) | > 100 | > 100 | 50 (≈ 130 µM) | 50 (≈ 130 µM) | > 100 | 67 ± 0.14^∗∗ % | 62 ± 0.11^∗∗ % | 46 ± 0.26% | 57 ± 0.27^∗∗ % | did not show any inhibition | did not show any inhibition
O=C1NC(c2ccc(-c3ccccc3)cc2)=CC1=Cc1cc2cc([N+](=O)[O-])ccc2nc1Cl [Compound 6h, 3-[(2-Chloro-6-nitroquinolin-3-yl)methylene]-5-(biphenyl-4-yl)-1H-pyrrol-2(3H)-one] | 6.25 (≈ 13.8 µM) | 25 (≈ 55.1 µM) | 25 (≈ 55.1 µM) | 12.5 (≈ 27.5 µM) | 25 (≈ 55.1 µM) | 25 (≈ 55.1 µM) | 58 ± 0.19^∗ % | 58 ± 0.05^∗∗ % | 50 ± 0.18% | 48 ± 0.15^∗ % | – | –
O=C1C(=Cc2cc3ccccc3nc2Cl)C=C(c2ccc(-c3ccccc3)cc2)N1Cc1ccccc1 [Compound 7e, 1-Benzyl-3-[(2-chloroquinolin-3-yl)methylene]-5-(biphenyl-4-yl)-1H-pyrrol-2(3H)-one] | 50 (≈ 100 µM) | > 100 | > 100 | > 100 | 50 (≈ 100 µM) | > 100 | 78 ± 0.12^∗∗ % | 51 ± 0.11^∗∗ % | 44 ± 0.08% | 41 ± 0.08% | did not show any inhibition | did not show any inhibition
O=C1OC(c2ccc(-c3ccccc3)cc2)=CC1=Cc1cc2ccccc2nc1Cl [Compound 5e, 3-[(2-Chloroquinolin-3-yl)methylene]-5-(biphenyl-4-yl)furan-2(3H)-one] | 25 (≈ 61 µM) | > 100 | > 100 | 50 (≈ 122 µM) | 25 (≈ 61 µM) | 50 (≈ 122 µM) | 63 ± 0.09^∗ % | 60 ± 0.22^∗∗ % | 53 ± 0.18% | 59 ± 0.12^∗∗ % | – | –
O=C1C(=Cc2cc3ccccc3nc2Cl)C=C(c2ccc3ccccc3c2)N1Cc1ccccc1 [Compound 7a, 1-Benzyl-3-[(2-chloroquinolin-3-yl)methylene]-5-(naphthalene-2-yl)-1H-pyrrol-2(3H)-one] | 50 (≈ 106 µM) | 25 (≈ 52.9 µM) | > 100 | > 100 | 50 (≈ 106 µM) | > 100 | 52 ± 0.13^∗ % | 62 ± 0.27^∗∗ % | 28 ± 0.34% | 57 ± 0.13^∗∗ % | – | –
Cc1ccc2nc(Cl)c(C=C3C=C(c4ccc(-c5ccccc5)cc4)NC3=O)cc2c1 [Compound 6g, 3-[(2-Chloro-6-methylquinolin-3-yl)methylene]-5-(biphenyl-4-yl)-1H-pyrrol-2(3H)-one] | 25 (≈ 59.1 µM) | 50 (≈ 118 µM) | 50 (≈ 118 µM) | 12.5 (≈ 29.6 µM) | 25 (≈ 59.1 µM) | 12.5 (≈ 29.6 µM) | 52 ± 0.08^∗ % | 48 ± 0.24^∗∗ % | 25 ± 0.17% | 36 ± 0.19% | – | –
O=C(O)c1cn(C2CC2)c2cc(N3CCNCC3)c(F)cc2c1=O [Standard-1, Ciprofloxacin, reference compound] | 6.25 (≈ 18.9 µM) | 6.25 (≈ 18.9 µM) | 6.25 (≈ 18.9 µM) | – | – | – | – | – | – | – | – | –

Reference: paper PMC5094435 (Saudi Pharmaceutical Journal : SPJ, 2015)
